Among the data in ChEMBL document CHEMBL2150921, “Synthesis, structure-activity relationships, and docking studies of N-phenylarylformamide derivatives (PAFAs) as non-nucleoside HIV reverse transcriptase inhibitors” (Eur J Med Chem, 2012) are CC50, EC50 and selectivity ratio values, retold here.

One data set concerns C8166. In words: Cytotoxicity against human C8166 cells assessed as decrease in cell viability by MTT assay. Type of data set: functional.
Conditions: not given
The procedure, abridged:
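Uninfected C8166 cells exposed to compound; viability read by MTT colorimetric assay at A570/630. CC50, the concentration reducing viable cells by 50%, taken from dose-response curve. Mean of at least two separate experiments.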
In general terms: Tetrazolium dyes change colour on reduction, which living cells bring about.
As for `Cc1ccc(C)c(C(=O)Nc2cc(Cl)ccc2OCC(=O)Nc2ccc(S(N)(=O)=O)cc2C)c1`, the CC50 (in general, the concentration that lowers cell viability or growth by half) stood at 79.7 µM.

For `Cc1cc(C)cc(C(=O)Nc2cc(Cl)ccc2OCC(=O)Nc2ccc(S(N)(=O)=O)cc2C)c1`, the CC50 was determined as 36.5 µM.

Regarding `Cc1cc(S(N)(=O)=O)ccc1NC(=O)COc1ccc(Cl)cc1NC(=O)c1ccc(Cl)cc1Cl`, the CC50 is 61.1 µM.

As to `Cc1cc(S(N)(=O)=O)ccc1NC(=O)COc1ccc(Cl)cc1NC(=O)c1cc(Cl)ccc1Cl`, the CC50 was 42.1 µM.

Consider `Cc1cc(S(N)(=O)=O)ccc1NC(=O)COc1ccc(Cl)cc1NC(=O)c1ccc(Cl)c(Cl)c1`, for which the CC50 came out at 158 µM.

As for `Cc1cc(S(N)(=O)=O)ccc1NC(=O)COc1ccc(Cl)cc1NC(=O)c1cc(Cl)cc(Cl)c1`, the CC50 turned out to be 72.4 µM.

On to `Cc1cc(S(N)(=O)=O)ccc1NC(=O)COc1ccc(Cl)cc1NC(=O)c1cc(Cl)cc(Br)c1`, for which the CC50 worked out at 114 µM.

Turning to `Cc1cc(S(N)(=O)=O)ccc1NC(=O)COc1ccc(Cl)cc1NC(=O)c1cc(Br)cc(Br)c1`, the CC50 worked out at 89.7 µM.

For `Cc1cc(S(N)(=O)=O)ccc1NC(=O)COc1ccc(Cl)cc1NC(=O)/C=C/c1ccccc1`, the CC50 is 163 µM.

For the molecule `Cc1cc(S(N)(=O)=O)ccc1NC(=O)COc1ccc(Cl)cc1NC(=O)Cc1c(Cl)cccc1Cl`, the CC50 is > 359 µM.

As for `Cc1cn([C@H]2C[C@H](N=[N+]=[N-])[C@@H](CO)O2)c(=O)[nH]c1=O` [ZIDOVUDINE], the CC50 stood at 4910 µM.

A further data set concerns Human immunodeficiency virus 1. The data set can be described thus: Antiviral activity against wild type HIV1 3B infected in human C8166 cells assessed as protection against virus-induced cytopathic effect after 3 days by syncytium reduction assay. The following applies: Human immunodeficiency virus 1, 3B, C8166, 72 h. Type of data set: functional, organism-based. Put shortly:
(§1)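 C8166 cells (4 × 10⁵/mL) infected at MOI 0.06 in presence of graded compound concentrations; AZT and GW678248 as drug controls. After 3 days culture, syncytia (multinucleated giant cells) counted under inverted microscope; EC50 taken as concentration blocking 50% syncytium formation. Mean of at least two separate experiments.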
Background: Cytopathic effects are the visible damage that an infection or toxin causes in cultured cells.
Turning to `Cc1ccc(C)c(C(=O)Nc2cc(Cl)ccc2OCC(=O)Nc2ccc(S(N)(=O)=O)cc2C)c1`, the concentration giving a half-maximal response (EC50) (as a rule, the concentration needed to bring the measured effect to its halfway point) was 0.00037 µM.

Turning to `Cc1cc(C)cc(C(=O)Nc2cc(Cl)ccc2OCC(=O)Nc2ccc(S(N)(=O)=O)cc2C)c1`, the EC50 was 0.00116 µM.

`Cc1cc(S(N)(=O)=O)ccc1NC(=O)COc1ccc(Cl)cc1NC(=O)c1ccc(Cl)cc1Cl`: the EC50 was determined as 0.00297 µM.

For `Cc1cc(S(N)(=O)=O)ccc1NC(=O)COc1ccc(Cl)cc1NC(=O)c1cc(Cl)ccc1Cl`, the EC50 was determined as 0.00234 µM.

Turning to `Cc1cc(S(N)(=O)=O)ccc1NC(=O)COc1ccc(Cl)cc1NC(=O)c1ccc(Cl)c(Cl)c1`, the EC50 turned out to be 0.0514 µM.

As for `Cc1cc(S(N)(=O)=O)ccc1NC(=O)COc1ccc(Cl)cc1NC(=O)c1cc(Cl)cc(Cl)c1`, the EC50 came to 0.00027 µM.

With `Cc1cc(S(N)(=O)=O)ccc1NC(=O)COc1ccc(Cl)cc1NC(=O)c1cc(Cl)cc(Br)c1`, the EC50 stood at 3.09 µM.

As for `Cc1cc(S(N)(=O)=O)ccc1NC(=O)COc1ccc(Cl)cc1NC(=O)c1cc(Br)cc(Br)c1`, the EC50 was determined as 0.0459 µM.

Consider `Cc1cc(S(N)(=O)=O)ccc1NC(=O)COc1ccc(Cl)cc1NC(=O)/C=C/c1ccccc1`, for which the EC50 turned out to be 95.4 µM.

Regarding `Cc1cc(S(N)(=O)=O)ccc1NC(=O)COc1ccc(Cl)cc1NC(=O)Cc1c(Cl)cccc1Cl`, the EC50 came to 249 µM.

The test system of the next data set is Human immunodeficiency virus 2. The data set can be described thus: Antiviral activity against HIV2 ROD infected in human C8166 cells assessed as protection against virus-induced cytopathic effect after 3 days by syncytium reduction assay. Conditions: Human immunodeficiency virus 2, ISOLATE ROD, C8166, 72 h. Type of data set: functional, organism-based. Put shortly:
as §1
For the molecule `Cc1ccc(C)c(C(=O)Nc2cc(Cl)ccc2OCC(=O)Nc2ccc(S(N)(=O)=O)cc2C)c1`, the EC50 turned out to be 27.7 µM.

For the molecule `Cc1cc(C)cc(C(=O)Nc2cc(Cl)ccc2OCC(=O)Nc2ccc(S(N)(=O)=O)cc2C)c1`, the EC50 amounted to 25.9 µM.

Consider `Cc1cc(S(N)(=O)=O)ccc1NC(=O)COc1ccc(Cl)cc1NC(=O)c1ccc(Cl)cc1Cl`, for which the EC50 turned out to be 14.4 µM.

For the molecule `Cc1cc(S(N)(=O)=O)ccc1NC(=O)COc1ccc(Cl)cc1NC(=O)c1cc(Cl)ccc1Cl`, the EC50 was 21.6 µM.

For `Cc1cc(S(N)(=O)=O)ccc1NC(=O)COc1ccc(Cl)cc1NC(=O)c1ccc(Cl)c(Cl)c1`, the EC50 turned out to be 55.5 µM.

Consider `Cc1cc(S(N)(=O)=O)ccc1NC(=O)COc1ccc(Cl)cc1NC(=O)c1cc(Cl)cc(Cl)c1`, for which the EC50 was found to be 18 µM.

With `Cc1cc(S(N)(=O)=O)ccc1NC(=O)COc1ccc(Cl)cc1NC(=O)c1cc(Cl)cc(Br)c1`, the EC50 was determined as 61.5 µM.

On to `Cc1cc(S(N)(=O)=O)ccc1NC(=O)COc1ccc(Cl)cc1NC(=O)c1cc(Br)cc(Br)c1`, for which the EC50 came to 56.5 µM.

With `Cc1cc(S(N)(=O)=O)ccc1NC(=O)COc1ccc(Cl)cc1NC(=O)/C=C/c1ccccc1`, the EC50 is 77.5 µM.

On to `Cc1cc(S(N)(=O)=O)ccc1NC(=O)COc1ccc(Cl)cc1NC(=O)Cc1c(Cl)cccc1Cl`, for which the EC50 was 160 µM.

The subject of another data set is Human immunodeficiency virus 1. In words: Antiviral activity against HIV1 A17 harbouring RT K103N/Y181C mutant infected in human C8166 cells assessed as protection against virus-induced cytopathic effect after 3 days by syncytium reduction assay. Type of data set: functional, organism-based. The following applies: Human immunodeficiency virus 1, A17, C8166, 72 h. The procedure, abridged: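 C8166 cells (4 × 10⁵/mL) infected at M.O.I 0.06 in the presence of various compound concentrations; cultured 3 days, syncytia (multinucleated giant cells) scored under inverted microscope; EC50 = concentration blocking syncytia formation by 50%. AZT and GW678248 as drug controls. Mean of at least two separate experiments.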
As for `Cc1ccc(C)c(C(=O)Nc2cc(Cl)ccc2OCC(=O)Nc2ccc(S(N)(=O)=O)cc2C)c1`, the EC50 came to 0.14 µM.

As to `Cc1cc(C)cc(C(=O)Nc2cc(Cl)ccc2OCC(=O)Nc2ccc(S(N)(=O)=O)cc2C)c1`, the EC50 came out at 0.33 µM.

In the case of `Cc1cc(S(N)(=O)=O)ccc1NC(=O)COc1ccc(Cl)cc1NC(=O)c1ccc(Cl)cc1Cl`, the EC50 amounted to 0.33 µM.

Regarding `Cc1cc(S(N)(=O)=O)ccc1NC(=O)COc1ccc(Cl)cc1NC(=O)c1cc(Cl)ccc1Cl`, the EC50 stood at 0.42 µM.

For the molecule `Cc1cc(S(N)(=O)=O)ccc1NC(=O)COc1ccc(Cl)cc1NC(=O)c1ccc(Cl)c(Cl)c1`, the EC50 was 1.14 µM.

For `Cc1cc(S(N)(=O)=O)ccc1NC(=O)COc1ccc(Cl)cc1NC(=O)c1cc(Cl)cc(Cl)c1`, the EC50 is 0.27 µM.

For the molecule `Cc1cc(S(N)(=O)=O)ccc1NC(=O)COc1ccc(Cl)cc1NC(=O)c1cc(Cl)cc(Br)c1`, the EC50 turned out to be 27.8 µM.

Turning to `Cc1cc(S(N)(=O)=O)ccc1NC(=O)COc1ccc(Cl)cc1NC(=O)c1cc(Br)cc(Br)c1`, the EC50 is 1.39 µM.

For `Cc1cc(S(N)(=O)=O)ccc1NC(=O)COc1ccc(Cl)cc1NC(=O)/C=C/c1ccccc1`, the EC50 came out at 154 µM.

In the case of `Cc1cc(S(N)(=O)=O)ccc1NC(=O)COc1ccc(Cl)cc1NC(=O)Cc1c(Cl)cccc1Cl`, the EC50 worked out at 241 µM.

Test system in a further data set: not listed separately
The data set can be described thus: Therapeutic index, ratio of CC50 for human C8166 cells to EC50 for wild type HIV1 3B infected in human C8166 cells. The class given is cell-based. The following applies: C8166 cells infected with wild type HIV1 3B, read-out: Ratio CC50/EC50. The procedure, abridged:
(§2)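 CC50 from MTT assay on uninfected C8166 cells (A570/630, dose-response curve, 50% viable cell reduction) divided by EC50 from 3-day syncytium reduction assay in C8166 cells (4 × 10⁵/mL) infected at M.O.I 0.06; syncytia scored microscopically. Values are means of at least two separate experiments.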
Consider `Cc1ccc(C)c(C(=O)Nc2cc(Cl)ccc2OCC(=O)Nc2ccc(S(N)(=O)=O)cc2C)c1`, for which the selectivity ratio amounted to 213000.

With `Cc1cc(C)cc(C(=O)Nc2cc(Cl)ccc2OCC(=O)Nc2ccc(S(N)(=O)=O)cc2C)c1`, the selectivity ratio stood at 31300.

On to `Cc1cc(S(N)(=O)=O)ccc1NC(=O)COc1ccc(Cl)cc1NC(=O)c1ccc(Cl)cc1Cl`, for which the selectivity ratio was determined as 20600.

Consider `Cc1cc(S(N)(=O)=O)ccc1NC(=O)COc1ccc(Cl)cc1NC(=O)c1cc(Cl)ccc1Cl`, for which the selectivity ratio was found to be 18000.

Regarding `Cc1cc(S(N)(=O)=O)ccc1NC(=O)COc1ccc(Cl)cc1NC(=O)c1ccc(Cl)c(Cl)c1`, the selectivity ratio was 3060.

As to `Cc1cc(S(N)(=O)=O)ccc1NC(=O)COc1ccc(Cl)cc1NC(=O)c1cc(Cl)cc(Cl)c1`, the selectivity ratio stood at 271000.

For the molecule `Cc1cc(S(N)(=O)=O)ccc1NC(=O)COc1ccc(Cl)cc1NC(=O)c1cc(Cl)cc(Br)c1`, the selectivity ratio came out at 37.

With `Cc1cc(S(N)(=O)=O)ccc1NC(=O)COc1ccc(Cl)cc1NC(=O)c1cc(Br)cc(Br)c1`, the selectivity ratio worked out at 1950.

Turning to `Cc1cc(S(N)(=O)=O)ccc1NC(=O)COc1ccc(Cl)cc1NC(=O)/C=C/c1ccccc1`, the selectivity ratio stood at 2.

In the case of `Cc1cc(S(N)(=O)=O)ccc1NC(=O)COc1ccc(Cl)cc1NC(=O)Cc1c(Cl)cccc1Cl`, the selectivity ratio was > 2.

As for `Cc1cn([C@H]2C[C@H](N=[N+]=[N-])[C@@H](CO)O2)c(=O)[nH]c1=O` [ZIDOVUDINE], the selectivity ratio turned out to be 422000.

Test system in another data set: not listed separately
The data set can be described thus: Therapeutic index, ratio of CC50 for human C8166 cells to EC50 for HIV1 A17 harbouring RT K103N/Y181C mutant infected in human C8166 cells. The class given is cell-based. The following applies: read-out: Ratio CC50/EC50. The procedure, abridged:
as §2
`Cc1ccc(C)c(C(=O)Nc2cc(Cl)ccc2OCC(=O)Nc2ccc(S(N)(=O)=O)cc2C)c1`: the selectivity ratio was 560.

`Cc1cc(C)cc(C(=O)Nc2cc(Cl)ccc2OCC(=O)Nc2ccc(S(N)(=O)=O)cc2C)c1`: the selectivity ratio was determined as 110.

As for `Cc1cc(S(N)(=O)=O)ccc1NC(=O)COc1ccc(Cl)cc1NC(=O)c1ccc(Cl)cc1Cl`, the selectivity ratio amounted to 187.

`Cc1cc(S(N)(=O)=O)ccc1NC(=O)COc1ccc(Cl)cc1NC(=O)c1cc(Cl)ccc1Cl`: the selectivity ratio amounted to 100.

As to `Cc1cc(S(N)(=O)=O)ccc1NC(=O)COc1ccc(Cl)cc1NC(=O)c1ccc(Cl)c(Cl)c1`, the selectivity ratio was found to be 138.

For the molecule `Cc1cc(S(N)(=O)=O)ccc1NC(=O)COc1ccc(Cl)cc1NC(=O)c1cc(Cl)cc(Cl)c1`, the selectivity ratio was 268.

As for `Cc1cc(S(N)(=O)=O)ccc1NC(=O)COc1ccc(Cl)cc1NC(=O)c1cc(Cl)cc(Br)c1`, the selectivity ratio came out at 4.11.

With `Cc1cc(S(N)(=O)=O)ccc1NC(=O)COc1ccc(Cl)cc1NC(=O)c1cc(Br)cc(Br)c1`, the selectivity ratio worked out at 64.7.

As to `Cc1cc(S(N)(=O)=O)ccc1NC(=O)COc1ccc(Cl)cc1NC(=O)/C=C/c1ccccc1`, the selectivity ratio was determined as 1.06.

Regarding `Cc1cc(S(N)(=O)=O)ccc1NC(=O)COc1ccc(Cl)cc1NC(=O)Cc1c(Cl)cccc1Cl`, the selectivity ratio is > 1.49.

Turning to `Cc1cn([C@H]2C[C@H](N=[N+]=[N-])[C@@H](CO)O2)c(=O)[nH]c1=O` [ZIDOVUDINE], the selectivity ratio worked out at 216000.
